H69AR growth 86K: growth inhibitors of human H69AR lung tumor cells | H69AR lung tumor viability, ATP luminescence, 72 h; stronger effect = lower value | viability, % at 10 µM | 85,000 compounds, 6% hits;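 active = viability at or below 40%; inactive = viability above 40%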;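 also: multidrug resistant small cell line overexpressing MRP-1 efflux transporter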
Fibroblast inh: blocks proliferation of human lung fibroblasts | AID 719 | viability, % at 10 µM | LL 47 human lung fibroblast viability, ATP luminescence; stronger effect = lower value | 85,000 compounds, 1.1% hits;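 active = viability at or below 50% in the single dose screen; inactive = viability above 50%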;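 also: compound exposure lasted 72 h before the ATP readout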
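Material: human LL 47 lung fibroblast cells; quantity: 1,150 cells/well; medium: IMEM plus 15% FBS; doses: 0.1% DMSO in all compound wells; timing: overnight attachment after seeding, then 72 h compound exposure at 37 °C; detection: CellTiter-Glo luminescence; measure: % viability of median cell-only signal; controls: cell-only wells, no compound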
tolC growth inh: growth inhibitors of E. coli BW25113 tolC mutant; OD615; growth inhibition, % at 10 µM (by protocol); 65,000 compounds, 2.2% hits;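 active = growth inhibition at or above a cutoff equal to the mean over every tested compound plus 3 SD, cut at about 60% in these data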;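 also: growth measured after 20 h incubation at 37 °C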
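Test system: tolC-deleted E. coli BW25113; medium: LB with kanamycin 50 µg/mL; compound: single-point testing at 10 µM; incubation: 20 h compound exposure of bacteria at 37 °C; signal: OD at 615 nm; evaluation: growth inhibition in percent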
E coli WT exp: blocks growth of wild type E. coli BW25113; OD600 absorbance; growth inhibition, % at 100 µM; 98,000 compounds, 0.15% hits; AID 710;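 active = growth inhibition above about 50% at one test dose, limit read from the data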;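 also: growth measured after 20 h incubation at 37 °C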
HUVEC inhibit: inhibitors of human endothelial cell proliferation | HUVEC proliferation, CellTiter-Glo luminescence, 72 h; stronger effect = lower value | viability, % at 10 µM (by protocol) | 86,000 compounds, 1.1% hits | AID 648;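 active = viability at or below 30%; inactive = viability above 30%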
Jurkat viability: cytotoxicity toward Jurkat cells; Jurkat E6.1 viability, ATP luminescence, 48 h; inhibition, % at 4 µM; 56,000 compounds, 1.2% hits;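 active = inhibition above the mean inhibition of all tested compounds plus 3 SD, cut at about 28% in these data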
Numbers stand for hits. Shown are actives, neighbours in structure and some others; about 6.4% of the full set was active somewhere.

For Cc1ccc(-n2c(SCC(N)=O)nnc2-c2ccc(S(=O)(=O)N3CCCCC3)cc2)c(C)c1 the results were H69AR growth 86K inactive, Fibroblast inh inactive, E coli WT exp inactive and HUVEC inhibit inactive.
Screening Cc1nnc(C)n1/N=C/c1cc(Br)ccc1O returned tolC growth inh inactive, E coli WT exp inactive and Jurkat viability inactive.
`O=C(CN1CCN(S(=O)(=O)c2ccc(Br)cc2)CC1)Nc1ccc2c(c1)OCCO2` gave H69AR growth 86K 17.1, Fibroblast inh inactive, tolC growth inh inactive, E coli WT exp inactive and HUVEC inhibit inactive.
For Cc1ccc(S(=O)(=O)C(C#N)c2nc3ccccc3nc2N2CC(C)OC(C)C2)cc1C (stereo not drawn) the results were H69AR growth 86K 34, Fibroblast inh inactive, tolC growth inh inactive, E coli WT exp inactive, HUVEC inhibit inactive and Jurkat viability inactive.
`O=C(NCCN1CCOCC1)NC1(C(F)(F)F)Oc2ccc(Cl)cc2O1` (stereo not drawn) gave tolC growth inh inactive and Jurkat viability 80.
For Cc1ccc(S(=O)(=O)Oc2ccc(/C=C(/NC(=O)c3ccccc3)C(=O)Nc3ccccc3)cc2)cc1 the results were H69AR growth 86K 32, Fibroblast inh inactive, E coli WT exp inactive and HUVEC inhibit inactive.
For CCCCNC(=O)C1=C(N)C(C(=O)Nc2ccc(C)c(S(=O)(=O)N3CCCCC3)c2)SC1=Nc1ccc(C)cc1C (stereo not drawn) the results were E coli WT exp inactive.
Cn1cc(C2NC(=O)c3c(sc4c3CCCC4)N2)c2ccccc21 (stereo not drawn) was read as H69AR growth 86K 28.0, Fibroblast inh inactive, tolC growth inh inactive, HUVEC inhibit inactive and Jurkat viability inactive.
For CCC(=O)N1c2ccc(S(=O)(=O)CCC(=O)NCc3cccs3)cc2CC1C (stereo not drawn) the results were H69AR growth 86K 30, Fibroblast inh inactive, E coli WT exp inactive and HUVEC inhibit inactive.
`O=C(Nc1ccc2oc(-c3ccccc3Cl)nc2c1)c1ncn[nH]1` gave H69AR growth 86K inactive, Fibroblast inh inactive, tolC growth inh inactive, E coli WT exp inactive, HUVEC inhibit inactive and Jurkat viability inactive.
`COCCNS(=O)(=O)c1ccc(OCC(=O)OC)c(Cl)c1` gave H69AR growth 86K inactive, Fibroblast inh inactive, tolC growth inh inactive, E coli WT exp inactive, HUVEC inhibit inactive and Jurkat viability inactive.
For COc1cc(NS(=O)(=O)c2ccc(C)cc2C)cc(OC)c1OC the results were H69AR growth 86K 24.5, Fibroblast inh inactive, tolC growth inh inactive, E coli WT exp inactive, HUVEC inhibit inactive and Jurkat viability 39.2.
For CCCS(=O)(=O)Nc1cc(C(F)(F)F)ccc1OCCOC the results were H69AR growth 86K inactive, Fibroblast inh inactive, tolC growth inh inactive, E coli WT exp inactive, HUVEC inhibit inactive and Jurkat viability inactive.
CN(C)S(=O)(=O)c1ccc2[nH]cc(/C=C/c3nc4ccccc4c(=O)n3-c3ccccc3)c2c1 was read as H69AR growth 86K 37, Fibroblast inh inactive, E coli WT exp inactive and HUVEC inhibit inactive.
O=C(CCS(=O)(=O)c1cccc2nsnc12)NCc1ccccc1Cl was read as H69AR growth 86K inactive, Fibroblast inh inactive, E coli WT exp inactive and HUVEC inhibit inactive.
`CNc1nc2c(c(=O)n(C)c(=O)n2C)n1Cc1ccccc1` gave H69AR growth 86K inactive, Fibroblast inh inactive, tolC growth inh inactive, E coli WT exp inactive, HUVEC inhibit inactive and Jurkat viability 44.6.
`CCOc1ccc(OCC)c(Nc2cc(C)nc3nc(C)nn23)c1` gave H69AR growth 86K 32.0, Fibroblast inh inactive, tolC growth inh inactive, HUVEC inhibit inactive and Jurkat viability inactive.
For O=C(NC1CCS(=O)(=O)C1)c1c(NC(=O)C2COc3ccccc3O2)sc2c1CCCC2 (stereo not drawn) the results were H69AR growth 86K 22.9, Fibroblast inh inactive, tolC growth inh inactive, E coli WT exp inactive and HUVEC inhibit inactive.
`O=C(COc1ccc(Cl)cc1)Nc1nc(-c2cccs2)cs1` gave H69AR growth 86K inactive, Fibroblast inh inactive, tolC growth inh 69.2, E coli WT exp inactive, HUVEC inhibit inactive and Jurkat viability inactive.
O=C(Nc1ccccc1C(F)(F)F)N1CCN(C(c2ccccc2)c2ccccc2)CC1 was read as H69AR growth 86K 31, Fibroblast inh inactive, E coli WT exp inactive and HUVEC inhibit inactive.
Screening COc1ccc(C(=O)/C=C/Nc2ccc(C)cn2)cc1OC returned H69AR growth 86K inactive, Fibroblast inh inactive and HUVEC inhibit inactive.
`CCOC(=O)c1cnc(SCc2nc(N)nc(Nc3ccc(F)cc3)n2)nc1N` gave H69AR growth 86K 36.5, Fibroblast inh inactive, tolC growth inh inactive, E coli WT exp inactive, HUVEC inhibit inactive and Jurkat viability inactive.
`O=C(CCSc1nc(-c2ccco2)cc(C(F)(F)F)n1)N1CCN(c2ccccn2)CC1` gave H69AR growth 86K inactive, Fibroblast inh inactive, tolC growth inh inactive, E coli WT exp inactive, HUVEC inhibit inactive and Jurkat viability inactive.
`O=C1c2cccnc2C(=O)N1Cc1ccc(F)cc1` gave H69AR growth 86K inactive, Fibroblast inh inactive, tolC growth inh inactive, E coli WT exp inactive, HUVEC inhibit inactive and Jurkat viability inactive.
For CC(C)(C)c1ccc(Cn2nnc3c(=O)[nH]c(C4CCCN(C(=O)Cc5cccs5)C4)nc32)cc1 (stereo not drawn) the results were H69AR growth 86K 17, Fibroblast inh inactive, tolC growth inh 88, E coli WT exp inactive, HUVEC inhibit inactive and Jurkat viability inactive.
For COCc1nnc(NC(=O)c2ccc(S(=O)(=O)N(C)c3ccccc3)cc2)o1 the results were H69AR growth 86K inactive, Fibroblast inh inactive, tolC growth inh 86.9, E coli WT exp inactive, HUVEC inhibit inactive and Jurkat viability inactive.
For O=C(c1c(Cl)nc2sccn12)N1CCN(c2cccc(Cl)c2)CC1 the results were H69AR growth 86K 19, Fibroblast inh inactive, tolC growth inh inactive, E coli WT exp inactive and HUVEC inhibit inactive.
`CCC(C)NC(=O)COC(=O)c1cc([N+](=O)[O-])ccc1Sc1nc(C)cs1` (stereo not drawn) gave E coli WT exp inactive.
O=C(c1cn(-c2ccccc2)nc1-c1ccccc1)n1nnc2ccccc21 was read as H69AR growth 86K inactive, Fibroblast inh inactive, E coli WT exp inactive and HUVEC inhibit inactive.
Cc1nonc1OCC(C)(COc1nonc1C)NC(=O)c1ccccc1 was read as H69AR growth 86K inactive, Fibroblast inh inactive and HUVEC inhibit inactive.
Screening Cc1ccc(/C=C2/NC(=O)N(Cc3ccccc3)C2=O)s1 returned E coli WT exp inactive.
For CC(=O)OCc1nc2ccccc2s1 the results were H69AR growth 86K inactive, Fibroblast inh inactive, E coli WT exp inactive and HUVEC inhibit inactive.
Screening COc1ccc(-n2ncc3c(NCCN4CCOCC4)ncnc32)cc1 returned H69AR growth 86K inactive, Fibroblast inh inactive, E coli WT exp inactive and HUVEC inhibit inactive.
CC1=CC(C)(C)N(C(=O)CSc2nnc(-c3ccc(C)cc3)o2)c2ccc(C)cc21 was read as H69AR growth 86K inactive, Fibroblast inh inactive, E coli WT exp inactive and HUVEC inhibit inactive.
O=C1c2cccc3c(N4CCCCC4)ccc(c23)C(=O)N1c1ccc(Cl)cn1 was read as H69AR growth 86K 31.3, Fibroblast inh inactive and HUVEC inhibit inactive.
Screening O=C(CCn1c(=O)oc2ccccc21)N1CCCCCC1 returned H69AR growth 86K inactive, Fibroblast inh inactive, tolC growth inh inactive, E coli WT exp inactive, HUVEC inhibit inactive and Jurkat viability inactive.
